Bioassay records from PubChem.
Compounds with a hit are over-represented: about 1.9% of the library has one in this group of screens.
aSyn UTR inh: 5' untranslated region of α-synuclein, MLPCN primary screen | AID 1813 | alpha-synuclein 5'UTR reporter, inhibitor activity | 300,000 tested, 0.82% active | inhibition, % (tested at 7.5 µM); in the data active means inhibition above about 60%; inconclusive means no clear call, values can overlap the other calls;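 further: H4 neuroglioblastoma cells stably carrying SNCA 5'UTR luciferase fusion; 0% = DMSO wells and 100% = positive control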
Jurkat NFkB inh: lowers PMA/ionomycin-induced NF-kB signal in Jurkat cells. PMA/ionomycin-induced NF-kB luciferase reporter, luminescence. inhibition, % at 4 µM. 330,000 tested, 0.53% active. AID 435003; in the data active means inhibition above about 50%
697 NFkB inh: lowers PMA/ionomycin-induced NF-kB signal in 697 B cells. 330,000 tested, 0.33% active. inhibition, % at 4 µM. 697 B-cell NF-kB luciferase reporter, 16 h. AID 435022; in the data active means inhibition above about 35%
Lipid droplet: hepatic lipid droplet formation modulation; AML12 mouse hepatocytes, oleate lipid droplets, BODIPY imaging; inhibition, % at 6.5 µM; 240,000 tested, 0.4% active;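 active means lipid droplet intensity inhibited by at least 50%, with more than 500 cells counted; inconclusive means wells with under 300 cells, treated as cytotoxic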
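System: AML12 hepatocytes (mouse). Probe or stimulus: oleic acid at 100 µM to induce lipid droplet formation. Times: overnight treatment with compound plus oleate. Detection: Image-based BODIPY and DAPI two-channel analysis. Evaluation: percent inhibition of filter-corrected integrated lipid droplet intensity per well.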
APP 5UTR inh: APP translation inhibition; SH-SY5Y APP 5'UTR-luciferase reporter, luminescence; inhibition, % at 2 µM; 190,000 tested, 0.82% active;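 active means inhibition above a set limit, derived from the sample mean plus 3 SD, cut at about 45% in these data; inconclusive means one replicate passes the limit while the other fails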
H9c2 TAG inh: reduces triacylglycerol accumulation in H9c2 cells. Nile Red lipid (TAG) fluorescence; cells loaded with 200 µM oleic acid. inhibition, % at 12.5 µM. 230,000 tested, 0.66% active. AID 651582;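 active means pattern-corrected inhibition of lipid staining of at least 50% with the nuclear-stain viability signal not falling by more than 50%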;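 further: 0% = DMSO wells and 100% = triacsin C control wells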
Jurkat NFkB conf: inhibitors of the PMA/ionomycin-induced NF-kB reporter in Jurkat cells, retest. Jurkat NF-kB luciferase, 16 h. inhibition, % at 4 µM. AID 435020. 2,700 tested, 27% active. shares compounds with Jurkat NFkB inh;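 active means inhibition reaching about 45% at 4 µM in either replicate, limit read from the data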;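 further: plate controls were PMA/ionomycin stimulated DMSO wells for no effect and unstimulated DMSO wells for full effect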
697 NFkB conf: inhibitors of the PMA/ionomycin-induced NF-kB reporter in 697 B cells, retest; shares compounds with 697 NFkB inh; 697 B-cell NF-kB luciferase, 16 h; inhibition, % at 4 µM; 2,000 tested, 35% active; AID 449746; in the data active means inhibition mostly above about 28%, no sharp cut-off; inactive means mostly below about 22%
* = called active by the depositor; i = inactive; ? = inconclusive; . = no result shown.

SMILES	aSyn UTR inh	Jurkat NFkB inh	697 NFkB inh	Lipid droplet	APP 5UTR inh	H9c2 TAG inh	Jurkat NFkB conf	697 NFkB conf
Cc1cc(C(=O)CN2C(=O)C3CC=CCC3C2=O)c(C)n1-c1ccccc1 (stereo unspecified)	17	-174	-199	.	-184	18	-61	.
Cc1c(Cl)cccc1N1C(=O)CC(N(O)c2ccccc2)C1=O (stereo unspecified)	-20	-10	-14	13	-108	1	.	.
c1ccc(-c2csc(Nc3ccc4c(c3)OCCO4)n2)cc1	-50	-223	i	2	-187	-24	-82	-218
Cc1ccc(C)c(S(=O)(=O)N2CCCCC2CCNC(=O)C(=O)NCc2cccnc2)c1 (stereo unspecified)	12	20	2	.	.	6	.	.
Cc1cc([N+](=O)[O-])nn1Cc1ccccc1F	-12	97*	51*	.	9	22	62*	76*
O=C(Nc1nc2c(s1)CCCC2)C1COc2ccccc2O1 (stereo unspecified)	44	-188	-333	24	-147	6	-77	-364
COC(=O)CSc1nc2cc(OC)ccc2cc1C#N	-133	-166	-137	.	-155	10	-94	.
Cc1cc(N2CCCCC2)n2ncc(-c3ccc(Cl)cc3)c2n1	-181	-189	-309	.	-38	31	-80	-214
Cc1cc(N2CCOCC2)n2ncc(-c3ccc(Cl)cc3)c2n1	.	-157	-361	18	.	31	-24	-230
COc1ccc(CNc2nc3ccccc3s2)cc1OC	-141	-33	-67	.	.	.	.	.
Cc1ccc(C(=O)CN2C(=O)c3ccccc3S2(=O)=O)cc1	109*	81*	73*	-5	.	6	66*	51*
Oc1c(N=Nc2ccccc2)sc2ccccc12	-192	-176	-268	18	.	-3	-128	-286
CCOC(=O)C1(C)C(=O)CC2c3nc4ccccc4cc3CN2C1=O (stereo unspecified)	.	.	.	.	.	0	.	.
Cc1ccc(C)c(NC(=O)CN2C(=O)COc3ccc(S(=O)(=O)N4CCCC4)cc32)c1	-1	6	10	-9	.	.	.	.
O=C(Nc1cc(S(=O)(=O)N2CCOCC2)ccc1Cl)C1CCC1	2	-2	3	.	.	0	.	.
CCCn1c(O)c(C=Nc2ccccc2)sc1=S	-86	-23	-10	-2	-25	-4	.	.
Cc1ccc(Nc2nc(-c3ccccc3)cs2)nc1	33	-248	i	.	.	24	-151	-271
O=[N+]([O-])c1ccccc1COc1ccc(Cl)c2cccnc12	8	-76	-306	-18	.	.	.	-312
CC(NC(=O)CNC(=O)c1cccc(Cl)c1)c1ccccc1 (stereo unspecified)	3	-58	-29	.	.	.	.	.
COc1cccc2oc3cc(C#CC4(O)CCCCC4)ccc3c(=O)c12	-35	-213	-352	-8	.	-8	-99	-443
Nc1ccc2nc(-c3ccccc3)sc2c1	47	-113	-344	-1	-108	19	.	-179
CC1Oc2ccccc2C=C1/C=N/Nc1ccc(C(=O)O)cc1 (stereo unspecified)	-95	-126	-350	0	.	32	.	-104
CN1CCCC1CCNc1ccc2c(=O)c3ccccc3oc2c1 (stereo unspecified)	-130	-218	-161	0	.	7	-38	.
N#Cc1c(NC(=O)CSc2ncn[nH]2)sc2c1CCCC2	84*	52*	62*	15	.	-5	47	47*
Cc1ccc(-c2nc3cc(N)ccc3o2)cc1	-7	-202	-265	9	-45	.	-82	-193
SMILES	aSyn UTR inh	Jurkat NFkB inh	697 NFkB inh	Lipid droplet	APP 5UTR inh	H9c2 TAG inh	Jurkat NFkB conf	697 NFkB conf
COc1ccc2c(c1)c1nc(SCC(C)C)n(CCO)c(=O)c1n2C	13	0	7	.	-6	5	.	.
Cn1c(CC(=O)NNC(=O)c2cccnc2)nc2ccccc21	.	-6	3	.	.	3	.	.
Cc1ccc(Nc2nc(-c3cccnc3)cs2)cc1C	-51	-196	-257	-13	.	.	-52	-125
Cc1ccccc1-c1nnc(SCc2ccccc2F)o1	-149	-153	-188	.	-142	-31	-74	.
COc1ccc(NC(=O)c2ccc3ccccc3c2)cc1	-92	-179	-61	2	.	.	-149	.
O=C(Nc1ccc(O)cc1)c1c(O)c2c([nH]c1=O)CCCC2	-131	-95	-469	6	-162	.	.	-261
NNc1nc(-c2ccccc2)nc2sc3c(c12)CCCC3	-65	-222	-360	-6	-171	.	-44	-321
Cc1cc(-c2ccccc2)n2ncc(-c3ccccc3)c2n1	40	-202	i	-19	-166	.	-91	i
O=C(Nc1ccc2ccccc2c1)C(c1ccccc1)C1CCCC1 (stereo unspecified)	54	-9	-258	-17	6	.	.	-220
CC1CCc2c(sc(NC(=O)CSc3ncn[nH]3)c2C#N)C1 (stereo unspecified)	91*	61*	58*	5	.	5	61*	52*
O=C(NCc1ccccc1)N1CCC(c2nc3ccccc3[nH]2)CC1	8	7	10	.	0	.	.	.
Cc1ccc(N/C=C/C(=O)c2ccccc2)cc1Br	-83	-158	-282	3	.	.	-72	-183
Cc1nc(NCc2ccco2)c2c(C)c(C)sc2n1	-177	70*	-281	-28	4	.	58*	-43
COc1ccc2[nH]c(C(=O)Nc3cccc(C)n3)cc2c1	-22	-189	-281	9	.	-12	-96	-231
Cc1nnc(NC(=O)C2COc3ccccc3O2)s1 (stereo unspecified)	-118	-2	4	.	-19	-33	.	.
C=CCn1c(C)cc(C(=O)CN2C(=O)c3ccccc3S2(=O)=O)c1C	.	89*	66*	.	.	5	49*	45*
Cc1cc(C)nc(Nc2nc(-c3ccccc3)cs2)n1	22	-200	-466	-5	.	-2	-122	-349
COc1ccccc1NC(=O)N1CCC(C(=O)c2ccc(F)cc2)CC1	.	11	6	39	-2	.	.	.
O=C(CSC(=S)N1CCCC1)N1CCN(S(=O)(=O)c2cccc([N+](=O)[O-])c2)CC1	0	3	8	1	.	9	.	.
CC1=NN(c2ccccc2)C(=O)/C1=C/c1cn(C)c2ccccc12	-13	4	5	15	.	5	.	.
